# According to ChEMBL document CHEMBL3120048 (J Med Chem, 2014):
# The source made the active and inactive calls. The rule behind the calls is not given here.
# Columns and labels:
# Homo sapiens [1] = species: Homo sapiens; assay: Inhibition of DNA polymerase-alpha (unknown origin)
# Enterovirus C = assay: Inhibition of poliovirus RdRp
# [2] = biological target: DNA polymerase beta (Homo sapiens) (UniProt P06746); assay: Inhibition of DNA polymerase-beta (unknown origin)
# Homo sapiens [3] = species: Homo sapiens; assay: Inhibition of DdRp-2 (unknown origin)
# Homo sapiens [4] = species: Homo sapiens; assay: Inhibition of DNA polymerase-gamma (unknown origin)
# [5] = Inhibition of HCV genotype 1b NS5Bdelta21 RNA dependent RNA polymerase expressed in Escherichia coli JM109 (DE3); set-up: species or system Hepatitis C virus subtype 1b
# Hepatitis C virus = assay: Antiviral activity against Hepatitis C virus Con1 genotype 1b expressing NS2-NS5B infected in human HuH7 cells after 72 hrs by luciferase reporter gene assay; format: functional, organism-based, Hepacivirus hominis; conditions: isolate Con1, Huh-7, 72 h
# Method in brief: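 Cells carrying a bicistronic luciferase reporter subgenomic replicon (Con1 GT-1b, NS2-NS5B coding region) were incubated with compound for 72 h. Relative luciferase levels were then read with Bright-Glo substrate, and EC50 values were derived from these readings.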
SMILES,IC50 [5] [nM],EC50 (Hepatitis C virus) [nM],other results
Cn1c(C2(NC(=O)c3ccc4c(C5CCCC5)c(-c5ncc(Br)cn5)n(C)c4c3)CCC2)nc2ccc(/C=C/C(=O)O)cc21 [DELEOBUVIR],50,,inhibition (Homo sapiens [1]): inactive; inhibition (Enterovirus C): inactive; inhibition [2]: inactive; inhibition (Homo sapiens [3]): inactive; inhibition (Homo sapiens [4]): inactive
C[C@@H](NC(=O)c1ccc2c(n1)nc(-c1ccoc1)n2C1CCCCC1)C(=O)Nc1ccc(/C=C/C(=O)O)cc1,330,,
C[C@@H](NC(=O)c1ccc2c(c1)nc(-c1ccoc1)n2C1CCCCC1)C(=O)Nc1ccc(/C=C/C(=O)O)cc1,88,,
COc1ccc2c(c1)OCCn1c-2c(C2CCCCC2)c2ccc(C(=O)NC3(C(=O)Nc4ccc(/C=C/C(=O)O)cc4)CCC3)cc21,560,4,
O=C(O)/C=C/c1ccc(NC(=O)C2(NC(=O)c3ccc4c(c3)nc(-c3ccoc3)n4C3CCCCC3)CCNCC2)cc1,43,5000,
Cc1cc2c(cc1C(=O)N[C@H](C)C(=O)Nc1ccc(/C=C/C(=O)O)cc1)nc(-c1ccoc1)n2C1CCCCC1,4000,,
Cn1c(C(=O)O)cc2cc(NC(=O)C3(NC(=O)c4ccc5c(c4)nc(-c4ccoc4)n5C4CCCCC4)CCNCC3)ccc21,55,,
"Cn1c(C(=O)O)cc2cc(NC(=O)C3(NC(=O)c4ccc5c(c4)nc(-c4ccoc4)n5C4CCCCC4)CCCNC3)ccc21 (single isomer, unassigned; enantiomer 1)",1300,,
"Cn1c(C(=O)O)cc2cc(NC(=O)C3(NC(=O)c4ccc5c(c4)nc(-c4ccoc4)n5C4CCCCC4)CCCNC3)ccc21 (single isomer, unassigned; enantiomer 2)",84,,
Cn1c(C2(NC(=O)c3ccc4c5c(n(C)c4c3)CCCC53CCCCC3)CCC2)nc2cc3cc(C(=O)O)sc3cc21,350,38,
CCOc1cc(NC(=O)C2(NC(=O)c3ccc4c5c(n(C)c4c3)CCCC53CCCCC3)CCC2)ccc1/C=C/C(=O)O,460,94,
O=C(O)COc1ccc2[nH]cc(C[C@H](NC(=O)c3ccc4c(c3)nc(-c3ccoc3)n4C3CCCCC3)C(=O)O)c2c1,,65000,
Cn1c2c(c3ccc(C(=O)O)cc31)C1(CCCCC1)CCC2,16000,> 11000,
Cc1c(C(=O)N[C@H](C)C(=O)Nc2ccc(/C=C/C(=O)O)cc2)ccc2c1nc(-c1ccoc1)n2C1CCCCC1,890,,
Cn1c(C2(NC(=O)c3ccc4c5c(n(C)c4c3)CCCC53CCCCC3)CCC2)nc2ccc(/C=C/C(=O)O)cc21,180,49,
